Laboratory results taken from ChEMBL document CHEMBL4808187, “Antiarrhythmic Hit to Lead Refinement in a Dish Using Patient-Derived iPSC Cardiomyocytes” (J Med Chem, 2021).
Activity calls are given as the source filed them. No cut-off for these calls is given here.

Experiments:
iPSC-CM [1] = experiment: (§1) Antiarrhythmic activity in patient-derived hiPSC-CMs carrying LQT3 mutation assessed as shortening dose of action potential; assay type: functional; settings: Homo sapiens
[2] = Antiarrhythmic activity in patient-derived hiPSC-CMs carrying LQT3 mutation assessed as shortening of action potential duration; assay type: functional, Homo sapiens; settings: ipsc-cm
[3] = Antiarrhythmic activity in hiPSC-CMs assessed as dose for induction of early after depolarizations; settings: human, ipsc-cm
[4] = Antiarrhythmic activity in hiPSC-CMs assessed as prolongation of action potential; design: species or system Homo sapiens, iPSC-CM
[5] = Antiarrhythmic activity in hiPSC-CMs assessed as cessation dose of cell beating; settings: human, ipsc-cm
iPSC-CM [6] = experiment: (§2) Antiarrhythmic activity in patient-derived hiPSC-CMs carrying LQT3 mutation assessed as cessation dose for cell beating; assay type: functional; settings: Homo sapiens
[7] = as §1; assay type: functional, Homo sapiens, iPSC-CM
[8] = Potency index, ratio of mexiletine EC50 to test compound EC50 for antiarrhythmic activity in hiPSC-CMs expressing LQT3 mutation assessed as shortening of action potential duration; assay type: functional, Homo sapiens, iPSC-CM
[9] = (§3) Antiarrhythmic activity in patient-derived hiPSC-CMs carrying LQT3 mutation assessed as fold shortening of action potential duration relative to control; assay type: functional, Homo sapiens, iPSC-CM
[10] = as §2; assay type: functional, Homo sapiens, iPSC-CM
[11] = Oral bioavailability in Sprague-Dawley rat at 25 mg/kg measured upto 25 hrs by LCMS analysis; assay type: ADME, organism-based; settings: in vivo
[12] = Cmax in Sprague-Dawley rat at 5 mg/kg, iv measured upto 25 hrs by LCMS analysis; assay type: ADME, organism-based; design: route intravenous, dose 5 mg/kg, time <=25; settings: in vivo
[13] = Cmax in Sprague-Dawley rat at 25 mg/kg, po measured upto 25 hrs by LCMS analysis; assay type: ADME, organism-based; design: route oral, dose 25 mg/kg, time <=25; settings: in vivo
[14] = Inhibition of potassium channel (unknown origin) expressed in CHO cells assessed as reduction in potassium current by automated patch clamp method; assay type: cell-based
Cytochrome P450 3A5 = Cytochrome P450 3A5 (Homo sapiens, UniProt P20815); experiment: Drug metabolism assessed as human CYP3A5-mediated metabolism per ug protein; assay type: ADME; settings: recombinant enzyme
Chain of Cytochrome P450 3A5 (P20815 whole entry): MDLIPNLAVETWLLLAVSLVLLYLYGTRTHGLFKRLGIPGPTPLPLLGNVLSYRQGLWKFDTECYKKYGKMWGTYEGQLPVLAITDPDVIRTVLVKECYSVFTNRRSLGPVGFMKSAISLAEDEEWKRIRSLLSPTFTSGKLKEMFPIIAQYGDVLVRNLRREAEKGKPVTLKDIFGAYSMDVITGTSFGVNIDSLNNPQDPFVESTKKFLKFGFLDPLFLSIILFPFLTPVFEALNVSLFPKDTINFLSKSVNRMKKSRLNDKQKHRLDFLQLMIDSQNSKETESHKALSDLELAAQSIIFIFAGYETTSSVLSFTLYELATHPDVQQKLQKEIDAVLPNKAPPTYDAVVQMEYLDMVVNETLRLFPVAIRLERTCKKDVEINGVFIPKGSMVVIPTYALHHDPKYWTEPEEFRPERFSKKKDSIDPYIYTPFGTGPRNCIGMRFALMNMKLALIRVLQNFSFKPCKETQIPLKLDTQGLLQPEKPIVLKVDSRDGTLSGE

Cytochrome P450 3A4 = Cytochrome P450 3A4 (Homo sapiens, UniProt P08684); experiment: Drug metabolism assessed as human CYP3A4-mediated metabolism per ug protein; assay type: ADME; settings: recombinant enzyme
Chain of Cytochrome P450 3A4 (P08684 whole entry): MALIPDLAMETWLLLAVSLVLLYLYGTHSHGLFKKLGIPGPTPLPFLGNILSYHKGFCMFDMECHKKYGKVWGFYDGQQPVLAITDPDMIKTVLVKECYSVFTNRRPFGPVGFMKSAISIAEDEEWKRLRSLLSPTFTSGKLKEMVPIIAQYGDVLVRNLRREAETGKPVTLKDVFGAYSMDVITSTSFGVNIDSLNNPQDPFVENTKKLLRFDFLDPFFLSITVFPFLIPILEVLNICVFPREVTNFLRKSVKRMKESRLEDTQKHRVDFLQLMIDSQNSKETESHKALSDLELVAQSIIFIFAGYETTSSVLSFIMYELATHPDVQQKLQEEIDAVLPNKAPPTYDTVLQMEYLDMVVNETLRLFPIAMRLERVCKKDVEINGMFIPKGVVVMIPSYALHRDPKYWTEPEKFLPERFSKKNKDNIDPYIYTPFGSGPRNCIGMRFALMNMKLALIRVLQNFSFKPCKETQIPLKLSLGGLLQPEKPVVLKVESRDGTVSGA

[15] = Tmax in Sprague-Dawley rat at 25 mg/kg, po measured upto 25 hrs by LCMS analysis; assay type: ADME, organism-based; settings: in vivo
[16] = Tmax in Sprague-Dawley rat at 5 mg/kg, iv measured upto 25 hrs by LCMS analysis; assay type: ADME, organism-based; settings: in vivo
[17] = AUC in Sprague-Dawley rat at 5 mg/kg, iv measured upto 25 hrs by LCMS analysis; assay type: ADME, organism-based; design: route intravenous, dose 5 mg/kg, time <=25; settings: in vivo
[18] = AUC in Sprague-Dawley rat at 25 mg/kg, po measured upto 25 hrs by LCMS analysis; assay type: ADME, organism-based; design: route oral, dose 25 mg/kg, time <=25; settings: in vivo
[19] = Half life in Sprague-Dawley rat at 25 mg/kg, po measured upto 25 hrs by LCMS analysis; assay type: ADME, organism-based; settings: in vivo
Cytochrome P450 2D6 = Cytochrome P450 2D6 (Homo sapiens, UniProt P10635); experiment: Drug metabolism assessed as human CYP2D6-mediated metabolism per ug protein; assay type: ADME; settings: recombinant enzyme
Chain of Cytochrome P450 2D6 (P10635 whole entry): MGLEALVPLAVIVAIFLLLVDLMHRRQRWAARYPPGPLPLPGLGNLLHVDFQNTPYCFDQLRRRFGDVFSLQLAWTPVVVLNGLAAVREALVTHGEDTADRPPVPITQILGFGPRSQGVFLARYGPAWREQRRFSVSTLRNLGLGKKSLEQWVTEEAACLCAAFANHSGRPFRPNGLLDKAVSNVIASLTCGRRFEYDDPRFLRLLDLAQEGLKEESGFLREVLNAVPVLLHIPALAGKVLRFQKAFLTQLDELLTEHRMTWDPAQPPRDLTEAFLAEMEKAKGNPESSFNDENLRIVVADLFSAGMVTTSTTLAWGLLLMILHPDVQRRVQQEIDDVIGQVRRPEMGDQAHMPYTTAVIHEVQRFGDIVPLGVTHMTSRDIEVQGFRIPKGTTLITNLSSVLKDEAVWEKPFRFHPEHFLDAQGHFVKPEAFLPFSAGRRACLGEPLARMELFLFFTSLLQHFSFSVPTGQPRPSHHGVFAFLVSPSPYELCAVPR

[20] = Half life in Sprague-Dawley rat at 5 mg/kg, iv measured upto 25 hrs by LCMS analysis; assay type: ADME, organism-based; settings: in vivo
Homo sapiens = organism: Homo sapiens; experiment: Selectivity index, ratio of IC50 for potassium channel (unknown origin) expressed in CHO cells assessed as reduction in potassium current to IC50 for sodium channel (unknown origin) expressed in HEK cells assessed as reduction in late inward sodium current
[21] = Antiarrhythmic activity in hiPSC-CMs assessed as fold prolongation of action potential relative to control; settings: human, ipsc-cm
[22] = Inhibition of sodium channel (unknown origin) expressed in HEK cells assessed as reduction in peak sodium current by automated patch clamp method; assay type: cell-based; settings: Homo sapiens, HEK293
[23] = Inhibition of sodium channel (unknown origin) expressed in HEK cells assessed as reduction in late inward sodium current by automated patch clamp method; assay type: cell-based; settings: Homo sapiens, HEK293
iPSC-CM [24] = experiment: as §3; assay type: functional; settings: Homo sapiens
[25] = Metabolic stability in human liver microsomes assessed as compound remaining at 50 uM after 1 hr by HPLC method; assay type: ADME, Microsome; settings: read-out: Stabilty
Method in brief: (§4)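 Human liver microsomes (0.4–0.5 mg protein) or S-9 (1 mg) with 50 μM compound in 50 mM potassium phosphate pH 7.4 plus NADPH-generating system, 37 °C shaking for 0, 7, 15, 30, 60 min; stopped with cold acetonitrile; HPLC C18, isocratic water/acetonitrile with 0.05% TFA, UV 275.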

[26] = Metabolic stability in human liver S9 fraction assessed as compound remaining at 50 uM after 1 hr by HPLC method; assay type: ADME, subcellular; settings: read-out: Stabilty; method in brief: as §4
[27] = Homo sapiens, iPSC-CM, read-out: EC50

| Compound | EC50 [2] | Activity [3] | EC50 [4, 27] [µM] | Activity [5] | Activity (iPSC-CM [6]) | Activity [7] [µM] | fold change (FC) [9] | Activity [10] [µM] | EC50 ([2]; read-out: EC50) [µM] | IC50 [14] [µM] | Ratio IC50 (Homo sapiens) | IC50 [22] [µM] | IC50 [23] [µM] | other results |
| --- | --- | --- | --- | --- | --- | --- | --- | --- | --- | --- | --- | --- | --- | --- |
| CCNC(C)COc1c(C)cccc1C.Cl (centres undefined) | Not Active | 133 µM | 21.5 | Not Active | inactive | – | – | – | – | – | – | – | – | Activity (iPSC-CM [1]): inactive |
| COc1ccc(C(N)COc2c(C)cccc2C)cc1.Cl (centres undefined) | Not Active | Not Active | – | 66 µM | – | 7.4 | 1.425 | 66 | – | – | – | – | – | Ratio EC50 [8]: 7; EC50 ([4]; ipsc-cm): Not Active |
| Cc1cccc(C)c1OCC(C)N (centres undefined) [MEXILETINE] | – | 200 µM | 20.4 | Not Active | inactive | 22 | – | – | 1.8 | 53.7 | – | – | – | bioavailability [11]: 37%; Cmax [12]: 289 ng/mL; Cmax [13]: 167 ng/mL; Drug metabolism (Cytochrome P450 3A5): 48.8 pmol/min; Drug metabolism (Cytochrome P450 3A4): 46.2 pmol/min; Tmax [15]: 1 h; Tmax [16]: 0.17 h; AUC [17]: 447 ng·h/mL; AUC [18]: 839 ng·h/mL; t1/2 [19]: 11 h; Drug metabolism (Cytochrome P450 2D6): 6 pmol/min; t1/2 [20]: 10.6 h |
| Cc1cccc(C)c1OCC(C)NCCc1ccccc1.Cl (centres undefined) | Not Active | 22 µM | 2.5 | 133 µM | – | 2.5 | 1.706 | 7.4 | – | – | – | – | – | Ratio EC50 [8]: 28 |
| Cl.OCCNC(COc1cc(C(F)(F)F)cc(C(F)(F)F)c1)c1ccccc1 (centres undefined) | Not Active | Not Active | – | 66 µM | – | 7.4 | 1.5 | 22 | – | 16.8 | 16.5 | 45.1 | 1.02 | Activity [21]: Not Active |
| Cc1cccc(OCC(N)c2ccccc2)c1C.Cl (centres undefined) | Not Active | Not Active | – | 133 µM | – | 22 | 1.406 | 66 | – | 9.2 | 8.9 | 10.9 | 1.03 | EC50 ([4]; ipsc-cm): Not Active |
| COc1ccccc1OCC(C)N.Cl (centres undefined) | Not Active | 133 µM | 97.8 | Not Active | inactive | – | – | – | – | – | – | – | – | Activity (iPSC-CM [1]): inactive; fold change (FC) (iPSC-CM [24]): inactive |
| Cc1cccc(C)c1OC[C@H](C)N [(S)-MEXILETINE] | – | 200 µM | – | Not Active | inactive | 22 | – | – | 0.8 | 54.3 | – | 128 | – | remaining at 1 h, 50 µM [25]: > 95%; remaining at 1 h, 50 µM [26]: > 95% |
| CC(=O)NC(C)COc1c(C)cccc1C.Cl (centres undefined) | Not Active | Not Active | – | Not Active | inactive | – | – | – | – | – | – | – | – | Activity (iPSC-CM [1]): inactive; EC50 ([4]; ipsc-cm): Not Active; fold change (FC) (iPSC-CM [24]): inactive |
| Cc1cc(C)cc(OCC(C)N)c1.Cl (centres undefined) | – | Not Active | 7.7 | Not Active | – | 66 | 1.232 | 200 | 4.5 | 49.3 | 2.84 | 154 | 17.3 | – |
| Cc1cccc(C)c1OCC(N)C1CC1.Cl (centres undefined) | – | 66 µM | 8 | Not Active | – | 22 | 1.162 | 200 | 0.8 | 30.1 | 4.1 | 130 | 7.4 | fold change (FC) [21]: 2.805 |
